Calls of active or inactive are those of the source. No cut-off for these calls is given here.

Data set [1] deals with CT26. Description: Antitumor activity against mouse CT26 cells xenografted in immunodeficient BALB/c nude mouse assessed as reduction in tumour growth at 50 mg/kg, po via gavage for 10 days by vernier caliper method. It is filed as functional, organism-based. In outline: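 BALB/c nude mice carrying subcutaneous CT26 tumors (1 × 10^6 cells, armpit). Randomized 3 days post-implant into vehicle or treatment groups (n = 6). Oral gavage given on days 1–10; 5-Fu served as reference. Tumor volume and body weight recorded, and tumors weighed after sacrifice.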

A further data set relates to HeLa. The data set can be described thus: Effect on IDO1 expression in IFN-gamma-stimulated human HeLa cells at 3 times IDO1 IC50 for 24 hrs by western blot analysis. In kind it is functional, cell-based. In outline: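 HeLa cells (2 × 10^5/well) exposed to human IFN-γ 100 ng/mL with or without compound for 24 h. Lysis in 50 mM Tris-HCl pH 8.0 with detergents and protease inhibitors, then 10% SDS-PAGE and PVDF transfer. Membrane blocked with 5% milk and probed with anti-IDO antibody and HRP secondary; band intensity quantified.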
(A western blot detects proteins with antibodies after separation by electrophoresis.)

In data set [2] the test system is Mus musculus. Description: Increase in infiltrating CD8-positive T cells in BALB/c mouse xenografted with CT26 cells at 50 mg/kg via oral gavage for 17 day by immunohistochemical analysis. It is filed as functional, organism-based. A digest of the protocol: (§1)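 Paraffin sections of CT26 tumors from the 17-day BALB/c study. Sections deparaffinized, rehydrated and treated with 2% H2O2. Blocked with 3% goat serum, then incubated 2 h at room temperature with the specific primary antibody. Detection with streptavidin-HRP for 40 min and DAB, hematoxylin counterstain, microscopic imaging.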

The subject of data set [3] is CT26. The data set can be described thus: Antitumor activity against mouse CT26 cells xenografted in BALB/c mouse assessed as decrease in tumour weight at 50 mg/kg, po via gavage for 17 days by vernier caliper method relative to control. It is filed as functional. The settings on record: 408 h.
In data set [4] the test system is Mus musculus. The data set can be described thus: Induction of apoptosis in BALB/c mouse xenografted with CT26 cells assessed as nuclear chromatin margination at 50 mg/kg via oral gavage for 17 days by H&E staining based analysis. In kind it is functional, organism-based. A digest of the protocol: (§2)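 Tumor tissue from the 17-day CT26/BALB/c gavage study stained with hematoxylin and eosin. Nuclei, cytoplasm and cell morphology assessed by microscopy.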

Data set [5] has as its system Mus musculus. Description: Induction of apoptosis in BALB/c mouse xenografted with CT26 cells assessed as decrease in PCNA expression at 50 mg/kg via oral gavage for 17 days by immunohistochemistry analysis. It is filed as functional, organism-based. In outline:
as §1

The target in data set [6] is Indoleamine 2,3-dioxygenase 1 (Mus musculus) (UniProt P28776). The data set can be described thus: Reversal of IDO1-mediated immunosuppression in mouse CT26 co-cultured with T-cells assessed as increase in IFN-gamma production measured after 48 hrs by ELISA relative to control. In outline:
(§3)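 CT26 cells (1 × 10^5/well) exposed to compound ([…]) in medium with […] for 48 h. BALB/c splenic T cells resuspended in a 1:1 mix of this supernatant and RPMI/10% FBS with […] for 48 h. IFN-γ measured by ELISA; proliferation by MTT (1 mg/mL, 4 h, 37 °C, DMSO, 570 nm). Three replicate wells, mean ± SEM.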
In general terms: An ELISA detects its analyte on a solid surface through an enzyme-linked reagent.

Data set [7] concerns Mus musculus. The data set can be described thus: Induction of apoptosis in BALB/c mouse xenografted with CT26 cells assessed as nuclear chromatin condensation at 50 mg/kg via oral gavage for 17 days by H&E staining based analysis. In kind it is functional, organism-based. In outline:
as §2

The target of data set [8] is Indoleamine 2,3-dioxygenase 1 (Mus musculus) (UniProt P28776). Description: Reversal of IDO1-mediated immunosuppression in mouse CT26 co-cultured with T-cells assessed as ConA- stimulated differentiation of Treg cells at 0.3 uM measured after 48 hrs by FOXP3-APC based flow cytometry analysis (reference value: 11.4 %).
Chain of Indoleamine 2,3-dioxygenase 1 (Mus musculus) (P28776 whole entry, looked up): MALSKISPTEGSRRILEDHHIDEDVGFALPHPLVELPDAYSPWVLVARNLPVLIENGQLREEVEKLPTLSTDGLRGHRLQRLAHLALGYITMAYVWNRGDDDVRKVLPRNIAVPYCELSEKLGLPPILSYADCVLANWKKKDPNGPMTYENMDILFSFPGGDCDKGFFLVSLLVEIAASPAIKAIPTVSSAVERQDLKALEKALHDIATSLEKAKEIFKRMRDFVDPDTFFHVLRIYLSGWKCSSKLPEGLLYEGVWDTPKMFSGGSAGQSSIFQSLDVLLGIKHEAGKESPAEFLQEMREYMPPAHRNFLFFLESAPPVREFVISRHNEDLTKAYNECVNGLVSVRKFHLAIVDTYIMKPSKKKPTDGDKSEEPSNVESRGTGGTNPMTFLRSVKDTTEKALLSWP
The subject of data set [9] is Mus musculus. The data set can be described thus: Increase in Granzyme B expression in BALB/c mouse xenografted with CT26 cells at 50 mg/kg via oral gavage for 17 day by immunohistochemical analysis. It is filed as functional, organism-based. In outline:
as §1

Data set [10] deals with CT26. Description: Antitumor activity against mouse CT26 cells xenografted in BALB/c mouse assessed as decrease in tumour growth at 50 mg/kg, po via gavage for 17 days by vernier caliper method. In kind it is functional, organism-based.
In data set [11] the test system is Mus musculus. Description: Increase in IFN-gamma expression in BALB/c mouse xenografted with CT26 cells at 50 mg/kg via oral gavage for 17 day by immunohistochemical analysis. In kind it is functional, organism-based. In outline: as §1
Data set [12] in a line: Toxicity in BALB/c mouse xenografted with mouse CT26 cells assessed as effect on body weight at 50 mg/kg, po via gavage for 17 days and measured at day 17. It is filed as organism-based. To be noted: in vivo, 408 h.
The test system of data set [13] is Mus musculus. Description: Decrease in FOXP3-postive T cells in BALB/c mouse xenografted with CT26 cells at 50 mg/kg via oral gavage for 17 day by immunohistochemical analysis. It is filed as functional, organism-based. In outline: as §1
The subject of data set [14] is Mus musculus. Description: Induction of apoptosis in BALB/c mouse xenografted with CT26 cells assessed as cell shrinkage at 50 mg/kg via oral gavage for 17 days by H&E staining based analysis. In kind it is functional, organism-based. In outline:
as §2

Data set [15] addresses Tryptophan 2,3-dioxygenase (Homo sapiens) (UniProt P48775). The data set can be described thus: Inhibition of IFN-gamma-induced human TDO2 transfected in HeLa cells at 10 times IDO1 IC50 concentration using L-tryptophan as substrate incubated for 24 hrs relative to control. It is filed as cell-based. In outline: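 HeLa cells transfected for 24 h with a human TDO2 plasmid, then reseeded at 5 × 10^3/well. After 6 h, IFN-γ and compounds added in medium with […] for 24 h. Supernatant treated with 6.1 N TCA at 50 °C for 30 min and centrifuged; kynurenine read with p-dimethylaminobenzaldehyde at 480 nm.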

Data set [16] has as its system Mus musculus. The data set can be described thus: Induction of apoptosis in BALB/c mouse xenografted with CT26 cells at 50 mg/kg via oral gavage for 17 days by TUNEL assay. In kind it is functional, organism-based. In outline: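 TUNEL staining of tumor sections from the 17-day CT26/BALB/c study. Apoptotic nuclei scored by fluorescence microscopy under a FITC filter (green).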

For data set [17], the target named is Indoleamine 2,3-dioxygenase 1 (Mus musculus) (UniProt P28776). The data set can be described thus: Reversal of IDO1-mediated immunosuppression in mouse CT26 co-cultured with T-cells assessed as increase in T cell proliferation measured after 48 hrs by MTT assay. A digest of the protocol:
as §3

Chain of Tryptophan 2,3-dioxygenase (Homo sapiens) (P48775 whole entry, looked up): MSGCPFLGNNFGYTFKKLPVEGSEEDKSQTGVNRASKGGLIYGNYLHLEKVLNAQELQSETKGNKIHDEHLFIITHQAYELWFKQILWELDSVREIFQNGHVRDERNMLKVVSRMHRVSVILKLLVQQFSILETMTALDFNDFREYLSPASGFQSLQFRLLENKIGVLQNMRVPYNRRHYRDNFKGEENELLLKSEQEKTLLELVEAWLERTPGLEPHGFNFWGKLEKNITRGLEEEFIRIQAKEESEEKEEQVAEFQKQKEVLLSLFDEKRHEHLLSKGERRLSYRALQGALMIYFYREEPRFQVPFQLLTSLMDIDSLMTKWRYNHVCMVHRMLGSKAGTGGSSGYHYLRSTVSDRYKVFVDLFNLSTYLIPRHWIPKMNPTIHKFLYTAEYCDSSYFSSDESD

A word on the inhibition in vivo: it is the share of the control response that was lost under treatment. As a reminder, the inhibition is the relative decrease from the control value, in per cent. Regarding `CCC(Nc1ccc(Cl)cc1C)C(=O)N/N=C/c1ccccc1` (stereo not drawn), the outcome in the data set with CT26 [1] and in the data set with HeLa was inactive. The result with Mus musculus [2], with Mus musculus [4], in the data set on Mus musculus [5], with Mus musculus [7], in the data set on Mus musculus [9] and with Mus musculus [11] was Active. Further, the outcome (with Mus musculus [13]; with Mus musculus [14]; in the data set on Mus musculus [16]; in data set [17]) was Active. Further, the inhibition in vivo at 50 mg/kg in the data set on CT26 [3] was determined as 36%. Also, the fold change (FC) in [6] is 2. Further, the Activity in data set [8] is 5.9%; in data set [12], “Non-Toxic”. The inhibition entry in the data set with CT26 [10] was “Active”. For the same compound, in data set [15], the inhibition is under 20%.

The record behind these values is ChEMBL document CHEMBL4406863, “Effective Virtual Screening Strategy toward heme-containing proteins: Identification of novel IDO1 inhibitors” (Eur J Med Chem, 2019).
